Results as given in the RNAGym collection of RNA variant scans (doi:10.1126/science.aae0568).
Fewer inactive variants are shown than the library holds.

B1: tRNA (parent)
chain: GUUCCGUUGGCGUAAUGGUAACGCGUCUCCCUCCUAAGGAGAAGACUGCGGGUUCGAGUCCCGUACGGAACG

Variants of: B1
Test: yeast fitness relative to wild type (ratio to wild type); higher = fitter; tRNA-Arg(CCU), competitive growth, 37 C, YPD
In short: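 For this measurement, the tRNA-Arg(CCU) gene was varied by chemical synthesis at a 3% per-site mutation rate across 69 sites, and each variant was placed at the native genomic locus in Saccharomyces cerevisiae. The pooled strains went through a 24-hour competition in YPD at 37°C in six parallel replicates, with amplicons from start and end populations read by 100-nucleotide paired-end sequencing. Darwinian fitness relative to wild type followed from the change in each genotype's frequency. Genotypes needed ≥ 100 starting reads, and estimates < 0.5 were set to 0.5.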

Row | Variant | yeast fitness
1 | G6A G17A C27U C33A A37C | ≤ 0.5
2 | G6A G17A U19G A69U | 0.595
3 | G6A G17C G18C A45G G58A | ≤ 0.5
4 | G6A G17C G18C A45G G58C C66U | ≤ 0.5
5 | G6A G17C U19C C29A A70G | ≤ 0.5
6 | G6A G18A G23C U26A C30U U35A A43G | ≤ 0.5
7 | G6A G18A G41C | ≤ 0.5
8 | G6A G18C A21C C33A G56A | ≤ 0.5
9 | G6A G18C C30G C34A A37C A65U | 0.584
10 | G6A G18C C30G C34A A37C C61U A65U | ≤ 0.5
11 | G6A G18C C61G | 0.563
12 | G6A G23A C24G G44A | ≤ 0.5
13 | G6A G23A C27U C60G G67A | ≤ 0.5
14 | G6A G23C A37U A57G A65C | ≤ 0.5
15 | G6A G23C A37U A57G A65C A70U | ≤ 0.5
16 | G6A G23C C29G A43U G50A A65C | ≤ 0.5
17 | G6A G23C G41C C49U | ≤ 0.5
18 | G6A G23C G68A | ≤ 0.5
19 | G6A G25C C34U C46A | ≤ 0.5
20 | G6A G38A | 0.812
21 | G6A G38A C61A | ≤ 0.5
22 | G6A G38A U47A C60G | ≤ 0.5
23 | G6A G38C | 0.808
24 | G6A G39A U53A | ≤ 0.5

Row | Variant | yeast fitness
25 | G6A G39C | 0.821
26 | G6A G39C U54C | ≤ 0.5
27 | G6A G39C U64C | 0.605
28 | G6A G41A C60G A65G | 0.618
29 | G6A G41C | 0.863
30 | G6A G41C C55G | 0.529
31 | G6A G44A | 0.737
32 | G6A G44A C46A G52A A65U | ≤ 0.5
33 | G6A G44C A69U | 0.586
34 | G6A G44C G50C A57G | ≤ 0.5
35 | G6A G48A | 0.886
36 | G6A G48C C49U | 0.652
37 | G6A G48C G63C | 0.667
38 | G6A G50A C66A | ≤ 0.5
39 | G6A G50A G58A | 0.698
40 | G6A G51A | 0.83
41 | G6A G51C | 0.595
42 | G6A G51C A57G C61U A65C | ≤ 0.5
43 | G6A G52A G63A | ≤ 0.5
44 | G6A G52A G68C | 0.609
45 | G6A G56A | 0.852
46 | G6A G56C | 0.672
47 | G6A G63C | 0.727
48 | G6A G67C | 0.963

Row | Variant | yeast fitness
49 | G6A G67U | 0.814
50 | G6A G68A | 0.896
51 | G6A G68C A69G | 0.568
52 | G6A G68U | 0.934
53 | G6A U7A | 0.749
54 | G6A U7A C60G | ≤ 0.5
55 | G6A U7G G25C U53A A69C | ≤ 0.5
56 | G6A U7G U26C G52A C55U | ≤ 0.5
57 | G6A U8A C22G U47A A70C | ≤ 0.5
58 | G6A U8A G44C A57U | ≤ 0.5
59 | G6A U8C | 0.792
60 | G6A U8C A69C | 0.678
61 | G6A U8C G10A U19C G41A U47C | ≤ 0.5
62 | G6A U8C G10C | ≤ 0.5
63 | G6A U8C G18C A21C C33A | ≤ 0.5
64 | G6A U8G A45U G48C | ≤ 0.5
65 | G6A U8G U13A C30U G39C C55G | ≤ 0.5
66 | G6A U13A | 0.848
67 | G6A U13A A14G A42U G48C G67C | ≤ 0.5
68 | G6A U13A A14G G41C | ≤ 0.5
69 | G6A U13A U19C A40U G67A | ≤ 0.5
70 | G6A U13A U26C C30G A65C | ≤ 0.5
71 | G6A U13C | 0.937
72 | G6A U13G C22A U26A C29G C34G G50C | ≤ 0.5

Row | Variant | yeast fitness
73 | G6A U13G C27U C30A G44C C46U | ≤ 0.5
74 | G6A U13G C27U C61G | 0.667
75 | G6A U13G C27U C61G C66U | ≤ 0.5
76 | G6A U16A A36C | ≤ 0.5
77 | G6A U16A A36C A37G G56C | ≤ 0.5
78 | G6A U16A C33G A36U | ≤ 0.5
79 | G6A U16A C61G G67U | ≤ 0.5
80 | G6A U16C C27G C33A G38C A42G | ≤ 0.5
81 | G6A U16G A21G A40G A42U | 0.535
82 | G6A U16G A21G A40G A42U G67C | ≤ 0.5
83 | G6A U19A | 0.973
84 | G6A U19A G23A | 0.603
85 | G6A U19A G44A | ≤ 0.5
86 | G6A U19C | 0.99
87 | G6A U19C C30G A69C | ≤ 0.5
88 | G6A U19C G41C | 0.67
89 | G6A U19C U28G U32A G38C | ≤ 0.5
90 | G6A U19G C33U C34U | ≤ 0.5
91 | G6A U19G G52A | 0.606
92 | G6A U26A | 0.95
93 | G6A U26A C30G U59C | ≤ 0.5
94 | G6A U26A C33A G51C C62U | 0.591
95 | G6A U26A C61A | ≤ 0.5
96 | G6A U26C C29A | ≤ 0.5

Row | Variant | yeast fitness
97 | G6A U26C C62G | 0.515
98 | G6A U26C G44C | ≤ 0.5
99 | G6A U26G C30U G52A | ≤ 0.5
100 | G6A U28A C30A | ≤ 0.5
101 | G6A U28A G51A A57U | ≤ 0.5
102 | G6A U28C A45G | 0.781
103 | G6A U28C C61U | 0.628
104 | G6A U28G C60G | ≤ 0.5
105 | G6A U32A A37U A43C G48C | ≤ 0.5
106 | G6A U35A C62A C66G | 0.694
107 | G6A U35A G67C | ≤ 0.5
108 | G6A U35G A42G G56C | ≤ 0.5
109 | G6A U35G A43C G51A | ≤ 0.5
110 | G6A U47A A57U | ≤ 0.5
111 | G6A U47A C61U | 0.57
112 | G6A U47G | 0.594
113 | G6A U54A | 0.674
114 | G6A U54C | 0.948
115 | G6A U54C A57U G58A A65U | ≤ 0.5
116 | G6A U54C C60G | ≤ 0.5
117 | G6A U54G A65U | ≤ 0.5
118 | G6A U64A | 0.71
119 | G6C | 1
120 | G6C A14C C29U C34G C46U C66A G68C | ≤ 0.5

Row | Variant | yeast fitness
121 | G6C A14C C31G A42U A43G | ≤ 0.5
122 | G6C A14C U54C | ≤ 0.5
123 | G6C A14G A20C | 0.501
124 | G6C A14G A20C G68C | ≤ 0.5
125 | G6C A14G A20C U47C U64A G67A | ≤ 0.5
126 | G6C A14G C49G G50A | ≤ 0.5
127 | G6C A14G U35G | 0.605
128 | G6C A14U A70C | 0.591
129 | G6C A15C C46A | 0.504
130 | G6C A15C G52C | ≤ 0.5
131 | G6C A15G | 0.808
132 | G6C A15G G51A C66U A69C | ≤ 0.5
133 | G6C A15U | 0.738
134 | G6C A15U A43U A65U | ≤ 0.5
135 | G6C A20C | 0.773
136 | G6C A20C A40G A42U C60G | ≤ 0.5
137 | G6C A20C U35C A40G A42U G58A G63A G67A | ≤ 0.5
138 | G6C A20G | 0.773
139 | G6C A20G C22U | ≤ 0.5
140 | G6C A20G C61A | ≤ 0.5
141 | G6C A21G A57C | ≤ 0.5
142 | G6C A21G C24G C31A G44A | ≤ 0.5
143 | G6C A21G C30G A37U | 0.566
144 | G6C A21G C55A C61A | ≤ 0.5

Row | Variant | yeast fitness
145 | G6C A21G U32C G48A | 0.716
146 | G6C A21U | 0.673
147 | G6C A21U A36C A57G | ≤ 0.5
148 | G6C A21U C61G A69C | ≤ 0.5
149 | G6C A36C A65C G67A | ≤ 0.5
150 | G6C A36G G51A | ≤ 0.5
151 | G6C A37C | 0.693
152 | G6C A37C G51A U53C C62A A70C | ≤ 0.5
153 | G6C A37C G67C | ≤ 0.5
154 | G6C A37G A40U A45C C60G | ≤ 0.5
155 | G6C A37G A70C | ≤ 0.5
156 | G6C A37U A57C A69U A70C | ≤ 0.5
157 | G6C A40G A42G A57C C66U | ≤ 0.5
158 | G6C A40G C66U | ≤ 0.5
159 | G6C A42C | 0.808
160 | G6C A42C C49U | ≤ 0.5
161 | G6C A42C C49U C62U | ≤ 0.5
162 | G6C A42U C49U | 0.595
163 | G6C A42U C61A U64A A69U | ≤ 0.5
164 | G6C A43C | 0.739
165 | G6C A43C G50A | ≤ 0.5
166 | G6C A43C G50A A70U | 0.519
167 | G6C A43U | 0.831
